Reference: ChEMBL document CHEMBL2346602, “A potent bivalent Smac mimetic (SM-1200) achieving rapid, complete, and durable tumor regression in mice” (J Med Chem, 2013)
The source made the active and inactive calls. The rule behind the calls is not given here.

Key:
MDA-MB-231 [1] = assay: Antitumor activity against human MDA-MB-231 cells xenografted in nude immunodeficient mouse assessed as tumor regression at 7.5 mg/kg, iv administered every week for 4 weeks measured over 76 days; assay type: functional, organism-based; design: dose 7.5 mg/kg
Procedure, shortened: (§1)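 5 × 10⁶ MDA-MB-231 cells in 50% Matrigel injected subcutaneously, one tumor per mouse. Dosing began on day 28, at mean tumor volume 100 mm³. Tumor volume and body weight were tracked. Groups were compared by t test.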

MDA-MB-231 [2] = assay: Antitumor activity against human MDA-MB-231 cells xenografted in nude immunodeficient mouse assessed as tumor growth inhibition at 7.5 mg/kg, iv administered every week for 4 weeks measured over 76 days; assay type: functional, organism-based; design: dose 7.5 mg/kg; procedure, shortened: as §1
Rattus norvegicus [3] = assay: Apparent volume of distribution during terminal phase in Sprague-Dawley rat at […], iv; assay type: ADME, organism-based; design: dose 2.5 mg/kg, route intravenous; settings: in vivo
MDA-MB-231 [4] = assay: Antitumor activity against human MDA-MB-231 cells xenografted in nude immunodeficient mouse assessed as tumor regression at 3 mg/kg/week, iv after 1 week relative to vehicle-treated control; assay type: functional; procedure, shortened: as §1
[5] = AUC in Sprague-Dawley rat at […], iv; assay type: ADME, organism-based; design: dose 2.5 mg/kg, route intravenous; settings: plasma
MDA-MB-231 [6] = assay: Induction of apoptosis in human MDA-MB-231 cells xenografted in SCID mouse assessed as caspase 3 cleavage at 5 mg/kg, iv measured at 4 hrs by Western blot analysis; assay type: functional, organism-based; design: dose 5 mg/kg
Procedure, shortened: (§2)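 SCID mice carried subcutaneous dorsal MDA-MB-231 xenografts (5 × 10⁶ cells with Matrigel). At about 100 mm³, mice got a single iv dose of 5 mg/kg or vehicle. They were sacrificed at set time points, and tumor lysates were Western blotted for cIAP1, XIAP, caspase-3, PARP and cleaved PARP.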

MDA-MB-231 [7] = assay: Induction of apoptosis in human MDA-MB-231 cells assessed as apoptotic cells at 10 nM after 24 hrs by trypan blue assay relative to control; assay type: functional
Procedure, shortened: (§3)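 MDA-MB-231 cells were exposed to graded compound concentrations for 24 h and viability scored by trypan blue exclusion. Blue or morphologically unhealthy cells counted as dead. At least 100 cells per treatment were scored, in triplicate.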

MDA-MB-231 [8] = assay: Induction of apoptosis in human MDA-MB-231 cells xenografted in SCID mouse assessed as decrease in XIAP level at 5 mg/kg, iv after 8 to 24 hrs by Western blot analysis; assay type: functional, organism-based; design: dose 5 mg/kg; procedure, shortened: as §2
MDA-MB-231 [9] = assay: Antitumor activity against human MDA-MB-231 cells xenografted in nude immunodeficient mouse assessed as tumor regression at 3 mg/kg/week, iv after 4 weeks relative to vehicle-treated control; assay type: functional; procedure, shortened: as §1
MDA-MB-231 [10] = assay: Induction of apoptosis in human MDA-MB-231 cells assessed as caspase-3 cleavage after 24 hrs by Western blot analysis; assay type: functional, cell-based
Procedure, shortened: (§4)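 MDA-MB-231 cells were treated 24 h with graded concentrations. Lysates were made in Tris/NaCl/EDTA/SDS/NP-40 buffer with PMSF and protease inhibitors on ice, then run on 4−20% SDS-PAGE and blotted to PVDF. Blots were probed for cIAP1, cleaved PARP, and caspase-8, -9 and -3 (full-length and cleaved), with HRP chemiluminescent detection.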

MDA-MB-231 [11] = assay: Induction of apoptosis in human MDA-MB-231 cells assessed as PARP cleavage after 24 hrs by Western blot analysis; assay type: functional, cell-based; procedure, shortened: as §4
MDA-MB-231 [12] = assay: Induction of apoptosis in human MDA-MB-231 cells assessed as cIAP1 degradation at 1 nM after 24 hrs by Western blot analysis; assay type: functional, cell-based; procedure, shortened: as §4
MDA-MB-231 [13] = assay: Antitumor activity against human MDA-MB-231 cells xenografted in nude immunodeficient mouse assessed as tumor regression at 10 mg/kg/week, iv after 4 weeks relative to vehicle-treated control; assay type: functional; procedure, shortened: as §1
Mus musculus = assay: Toxicity in nude immunodeficient mouse xenografted with human MDA-MB-231 cells assessed as body weight change at 3 to 10 mg/kg, iv administered every week for 4 weeks measured over 76 days; assay type: organism-based; design: dose 3-10 mg/kg, route intravenous; settings: in vivo, 1824 h; procedure, shortened: as §1
[14] = Elimination half life in Sprague-Dawley rat at […], iv; assay type: ADME, organism-based; design: dose 2.5 mg/kg, route intravenous; settings: in vivo, read-out: beta t1/2 (converted)
MDA-MB-231 [15] = assay: Induction of apoptosis in human MDA-MB-231 cells xenografted in SCID mouse assessed as PARP cleavage at 5 mg/kg, iv after 4 to 24 hrs by Western blot analysis; assay type: functional, organism-based; design: dose 5 mg/kg; procedure, shortened: as §2
MDA-MB-231 [16] = assay: Induction of apoptosis in human MDA-MB-231 cells assessed as apoptotic cells after 24 hrs by trypan blue assay; assay type: functional, cell-based; procedure, shortened: as §3
MDA-MB-231 [17] = assay: Antitumor activity against human MDA-MB-231 cells xenografted in nude immunodeficient mouse assessed as tumor regression at 10 mg/kg/week, iv after 1 week relative to vehicle-treated control; assay type: functional; procedure, shortened: as §1
MDA-MB-231 [18] = assay: Induction of apoptosis in human MDA-MB-231 cells xenografted in SCID mouse assessed as cIAP1 degradation at 5 mg/kg, after 2 to 24 hrs by Western blot analysis; assay type: functional, organism-based; design: dose 5 mg/kg; procedure, shortened: as §2
MDA-MB-231 [19] = assay: Induction of apoptosis in human MDA-MB-231 cells assessed as caspase-8 cleavage after 24 hrs by Western blot analysis; assay type: functional, cell-based; procedure, shortened: as §4
MDA-MB-231 [20] = assay: Induction of apoptosis in human MDA-MB-231 cells assessed as cIAP1 degradation at 0.3 nM after 24 hrs by Western blot analysis; assay type: functional, cell-based; procedure, shortened: as §4
[21] = AUC in Sprague-Dawley rat at 1 mg/kg, iv; assay type: ADME, organism-based; design: dose 1 mg/kg, route intravenous; settings: plasma
Rattus norvegicus [22] = assay: Apparent volume of distribution during terminal phase in Sprague-Dawley rat at 1 mg/kg, iv; assay type: ADME, organism-based; design: dose 1 mg/kg, route intravenous; settings: in vivo
[23] = Elimination half life in Sprague-Dawley rat at 1 mg/kg, iv; assay type: ADME, organism-based; design: dose 1 mg/kg, route intravenous; settings: in vivo, read-out: beta t1/2 (converted)

CC(=O)O[C@@]12CO[C@@H]1C[C@H](O)[C@@]1(C)C(=O)[C@H](O)C3=C(C)[C@@H](OC(=O)[C@H](O)[C@@H](NC(=O)OC(C)(C)C)c4ccccc4)C[C@@](O)([C@@H](OC(=O)c4ccccc4)[C@H]21)C3(C)C
Activity (MDA-MB-231 [1]): inactive
TGI (MDA-MB-231 [2]): Active

CN[C@@H](C)C(=O)N[C@H]1CN(C(=O)Nc2ccc(NC(=O)N3CC[C@H]4CC[C@@H](C(=O)NC(c5ccccc5)c5ccccc5)N4C(=O)[C@@H](NC(=O)[C@H](C)NC)C3)cc2)CC[C@H]2CC[C@@H](C(=O)NC(c3ccccc3)c3ccccc3)N2C1=O
Vz/F (Rattus norvegicus [3]): 0.5 L/kg
Activity (MDA-MB-231 [4]): 55%
AUC [5]: 3770 ng·h/mL
Activity (MDA-MB-231 [6]): Active
Activity (MDA-MB-231 [7]): >75%
Activity (MDA-MB-231 [8]): Active
Activity (MDA-MB-231 [9]): 93%
Activity (MDA-MB-231 [10]): Dose-dependent effect
Activity (MDA-MB-231 [11]): Dose-dependent effect
Activity (MDA-MB-231 [12]): Active
Activity (MDA-MB-231 [13]): 99%
Activity (Mus musculus): Non-toxic
half-life [14]: 4.9 h
Activity (MDA-MB-231 [15]): Active
Activity (MDA-MB-231 [16]): Dose-dependent effect
Activity (MDA-MB-231 [17]): 88%
Activity (MDA-MB-231 [18]): Active
Activity (MDA-MB-231 [19]): Dose-dependent effect

CN[C@@H](C)C(=O)N[C@H]1CCCC[C@H]2CC[C@@H](C(=O)N[C@@H](c3ccccc3)c3cn(CCCCc4ccc(CCCCn5cc([C@@H](NC(=O)[C@@H]6CC[C@@H]7CCCC[C@H](NC(=O)[C@H](C)NC)C(=O)N76)c6ccccc6)nn5)cc4)nn3)N2C1=O
Activity (MDA-MB-231 [7]): >75%
Activity (MDA-MB-231 [20]): Active
Activity (MDA-MB-231 [10]): Dose-dependent effect
Activity (MDA-MB-231 [11]): Dose-dependent effect
AUC [21]: 221 ng·h/mL
Vz/F (Rattus norvegicus [22]): 1 L/kg
Activity (MDA-MB-231 [16]): Dose-dependent effect
half-life [23]: 8.4 min
Activity (MDA-MB-231 [19]): Dose-dependent effect
